Bioassay records as filed in PubChem BioAssay.
The list is not random: actives were taken first. Their share in the collection is about 2.6%.
TNAP inh no acc – TNAP (human) inhibition, acceptor-free conditions; P05186; purified TNAP, CDP-star luminescence, 30 min; inhibition, % at 20 µM; 200,000 compounds, 0.26% hits;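 active means tissue-nonspecific alkaline phosphatase inhibition above about 50% at 20 µM in the single-dose screen, limit read from the data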;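 further: 0% = DMSO negative control and 100% = EDTA positive control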
Target sequence (P05186 whole entry, looked up): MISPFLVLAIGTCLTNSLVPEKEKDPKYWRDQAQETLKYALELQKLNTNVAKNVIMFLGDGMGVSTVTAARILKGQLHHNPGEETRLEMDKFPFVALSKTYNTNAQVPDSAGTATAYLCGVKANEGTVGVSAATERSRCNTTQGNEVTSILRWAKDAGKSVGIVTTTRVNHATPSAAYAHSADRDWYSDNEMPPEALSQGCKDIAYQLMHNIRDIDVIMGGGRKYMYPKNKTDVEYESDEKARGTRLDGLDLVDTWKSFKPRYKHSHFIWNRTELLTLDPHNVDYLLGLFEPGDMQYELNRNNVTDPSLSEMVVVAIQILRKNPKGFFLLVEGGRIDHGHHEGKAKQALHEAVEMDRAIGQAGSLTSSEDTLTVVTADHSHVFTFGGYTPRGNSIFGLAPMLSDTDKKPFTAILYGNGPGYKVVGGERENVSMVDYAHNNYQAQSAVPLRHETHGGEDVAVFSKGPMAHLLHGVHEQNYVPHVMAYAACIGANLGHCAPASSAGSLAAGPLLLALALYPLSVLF
TNAP act hi DEA – TNAP (human) activation, high acceptor; 200,000 tested, under 10 active; purified TNAP, CDP-star luminescence, 1 M DEA, 30 min; active compounds read high; 0 = EDTA background, 1 = DMSO-only activity; AID 1136; activation factor at 20 µM; P05186;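 active means activation factor at least 2 at 20 µM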
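Assay system: human TNAP; Input: enzyme diluted 1/800 final; Reagent: CDP-star luminogenic substrate at 100 µM final; Timing: 30 min, room temperature; Signal: luminescence; Evaluation: TNAP activation factor scaled between EDTA and DMSO control wells.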
Arbovirus anti – arbovirus infection inhibition | arbovirus infection cell-based antiviral screen | inhibition, % at 10 µM | 200,000 compounds, 0.37% hits | AID 1251; in the data active means inhibition above about 30%
TNAP inh hiacc – blocks human TNAP under high phosphate acceptor concentration. P05186. purified TNAP, CDP-star luminescence, 1 M DEA. inhibition, % at 20 µM. 200,000 compounds, 0.03% hits. AID 1135;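 active means over 50% inhibition of tissue-nonspecific alkaline phosphatase at 20 µM in the single-dose screen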;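 further: plate controls were DMSO wells for no effect and EDTA-quenched wells as full inhibition for full effect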
WT yeast gro inh – growth inhibition of WT yeast, mitochondrial fusion screen | AID 1362 | inhibition, % at 10 µM | 190,000 compounds, 2.1% hits | mitochondrial fusion phenotypic screen, WT strain; in the data active means inhibition above about 58%; tested in S. cerevisiae
Starred values were filed as active, the others as inactive; . = no result given.

SMILES | TNAP inh no acc | TNAP act hi DEA | Arbovirus anti | TNAP inh hiacc | WT yeast gro inh
COc1ccc(NC(=O)COC(=O)c2c3c(nc4ccccc24)CCCC3)cc1 | 13.7 | 1 | -3.2 | -3.9 | 8.2
COc1ccc(N(CC(=O)NCCC2=CCCCC2)S(=O)(=O)c2ccccc2)c(OC)c1 | 0.9 | 1 | 14.3 | -1.6 | -7.0
O=C(COC(=O)c1ccc(Cl)nc1)NCCC1=CCCCC1 | -7.4 | 1 | -1.1 | -4.8 | -14.0
COc1cc(SC)ccc1C(=O)NCC1CCCO1 (stereo not given) | -8.7 | 1 | 2.2 | -4.2 | 86.1*
CC(C)N1C2OC(C3OC4C(O3)N(C(C)C)S(=O)(=O)N4C(C)C)OC2N(C(C)C)S1(=O)=O (stereo not given) | 2.2 | 1 | 10.6 | -2.7 | 62.8*
COC(=O)c1cc(-c2ccc(C)cc2)n[nH]1 | 90.5* | 1 | -2.3 | -1.5 | -13.4
Cc1nn(-c2ccc3ccccc3c2)c(=O)c2ccccc12 | -3.9 | 1 | -2.0 | -0.9 | 2.8
COC(=O)c1ccccc1NC(=O)CN1CCC(NC(=O)c2ccc(C)cc2)CC1 | -7.9 | 1.1 | 55.5* | -5.0 | 6.7
O=C(Nc1ccc(Cl)c(Cl)c1)Nc1ccc(Br)cc1F | -7.5 | 1 | -5.3 | 3.7 | 81.3*
CCOc1ccc(/C=N/NC(=O)c2cc(-c3cccn3C)n[nH]2)cc1 | 79.1* | 0.9 | 1.1 | 7.4 | 3.7
CNC(=S)NCc1ccc2[nH]c3c(c2c1)CCCC3 | -4.6 | 1.1 | -1.0 | -5.7 | 4.5
Cc1[nH]n(-c2cccc3ccccc23)c(=O)c1/C=N/NC(=O)c1cccc([N+](=O)[O-])c1 | 51.2* | 0.9 | -13.5 | 11.5 | -1.6
O=C(Cc1ccc(F)cc1)Nc1nnc(SCC(=O)NC2CCCC2)s1 | -66.1 | 1.1 | -3.0 | -5.9 | -10.6
Cc1ccc(N=Nc2c(N)[nH]n3c(=O)cc(-c4ccccc4)nc23)cc1 | 8.7 | 0.8 | -28.1 | 15.4 | 60.3*
O=C(Nc1cc(S(=O)(=O)N2CCCCC2)ccc1O)c1ccccc1NS(=O)(=O)c1ccc(F)cc1 | -4.0 | 1 | 19.9 | 0.4 | -3.9
COc1ccc(-c2csc(NC(=O)c3ccccc3NS(=O)(=O)c3ccc(F)c(F)c3)n2)cc1 | 6.9 | 1 | -32.9 | -2.7 | 87.3*
CCOc1ccc(NC(=O)C2CC(=O)N(C(C)C)C2)cc1 (stereo not given) | -14.9 | 1.1 | 0.5 | -5.5 | 62.9*
CCOc1ccc(NC(=S)N(Cc2ccc(N(C)C)cc2)Cc2ccco2)cc1 | -8.7 | 1 | -6.5 | -3.0 | 59.0*
Fc1cccc(/C=N/Nc2ccc3ccccc3n2)c1 | -13.0 | 1.1 | 7.9 | -6.1 | 20.2
CCC(C)(C(=O)NC1CCCCC1)N(Cc1ccco1)C(=O)c1ccccn1 (stereo not given) | -6.1 | 1 | 6.0 | -0.6 | -2.0
C/C(=N\NC(=O)NC1CCCCC1)c1ccco1 | -3.8 | 1 | 0.3 | -1.0 | -14.6
CCC(C)NC(=S)N1CCN(C(c2ccccc2)c2ccccc2)CC1 (stereo not given) | -6.8 | 1 | 14.2 | 0.3 | 69.2*
COC(=O)C1=C(CSc2nc3ccccc3o2)NC(=O)NC1c1cc(C)ccc1C (stereo not given) | -3.3 | 1 | 15.7 | -1.1 | 75.4*
S=C(NC1CCCCC1)N(CCc1ccccc1)CCc1ccccc1 | -9.6 | 1.1 | 16.1 | -5.8 | 62.5*
O=C(c1ccc(NC(=S)Nc2ccc(Cl)c(Cl)c2)cc1)N1CCCC1 | 0.6 | 1 | 12.7 | -1.7 | 80.5*
SMILES | TNAP inh no acc | TNAP act hi DEA | Arbovirus anti | TNAP inh hiacc | WT yeast gro inh
Cc1ccc(Nc2nc(N3CCN(C)CC3)nc(N)c2[N+](=O)[O-])cc1C | -6.1 | 1 | -2.6 | 2.0 | 82.7*
COCCCNc1nc(-c2ccncc2)nc2ccccc12 | -14.0 | 1 | 32.6* | -2.7 | -6.4
Cc1ccc(NNC(=O)C(O)(c2cccc(C(F)(F)F)c2)c2cccc(C(F)(F)F)c2)cc1 | -3.0 | 1 | -25.8 | -3.8 | 82.7*
O=C(Nc1ccccc1)c1ccc(CSc2ncccn2)cc1 | -5.8 | 1 | -13.3 | -1.1 | 2.6
COc1ccc(C2=NN(c3ccccc3)C(=O)/C2=C\c2ccc(O)c(OC)c2)cc1 | 50.1* | 0.6 | 12.3 | 40.8 | 10.7
C/C(=N\NC(=S)NC1CCCCC1)c1cccs1 | -57.2 | 1.1 | 4.0 | -6.7 | 71.0*
S=C(Nc1ccc(Nc2ccccc2)cc1)NC1CCCCCC1 | -13.7 | 1.1 | -11.6 | -9.0 | 80.5*
O=c1[nH]cnc2c1c(-c1ccccc1)cn2-c1ccc(Br)cc1 | -3.0 | 1.1 | -5.0 | -7.3 | 70.9*
COc1ccc(NC(=O)Nc2ccc(F)c(F)c2)c(OC)c1 | -10.3 | 1 | -1.0 | -4.0 | 20.2
Cc1ccc(NS(=O)(=O)c2cc([N+](=O)[O-])ccc2NNC(=S)Nc2cccc(Cl)c2)c(C)c1 | 39.6 | 0.4 | -42.4 | 57.8* | 24.0
NC(=O)COC(=O)c1ccccc1SCC(=O)NC1CCCCCC1 | -10.1 | 1 | 11.3 | -4.7 | -6.2
FC(F)(F)c1cc(-c2cccs2)n[nH]1 | 71.0* | 1 | 2.9 | -4.7 | -1.1
CC(C)(C)NC(=O)c1ccccc1-c1nc(-c2ccccc2Cl)no1 | -8.9 | 1.1 | -3.4 | -6.6 | 22.8
CC(C)CC(c1nnnn1Cc1ccc(F)cc1)N1CCC(C(N)=O)CC1 (stereo not given) | -13.1 | 1 | 12.5 | -3.0 | -8.9
COc1ccc(NC(=O)c2cccc(S(=O)(=O)N3CCc4ccccc43)c2)cn1 | 1.6 | 0.9 | 5.6 | 6.3 | 28.3
COc1ccc(C2c3c(ncn(Cc4ccco4)c3=N)Oc3ccc4ccccc4c32)cc1 (stereo not given) | -14.9 | 1 | -27.1 | 3.0 | 64.1*
S=C(NCc1ccc2[nH]c3c(c2c1)CCCC3)Nc1ccccc1Cl | 1.5 | 1 | -8.6 | 3.1 | 41.2
O=C(Nc1nc(-c2cc(Cl)sc2Cl)cs1)c1ccc(Br)s1 | -0.2 | 1 | 1.9 | -2.9 | 31.1
Cc1nc(SCC(=O)O)c2oc3ccccc3c2n1 | -5.7 | 1 | 4.0 | -0.7 | -2.2
COc1cccc(NC(=O)C(=S)NC2CCCCC2)c1 | -148.6 | 1 | 6.0 | -4.8 | 58.8*
Cc1ccc2cc(CN(Cc3cccs3)C(=O)c3ccco3)c3nnnn3c2c1C | -0.7 | 1 | 5.9 | 0.2 | 58.5*
Clc1cccc(-c2cc3nc4c(c(N5CCN(c6cnccn6)CC5)n3n2)CCCC4)c1 | 2.4 | 1 | -0.9 | 3.7 | 70.2*
CN(C)C(=O)/C(C#N)=C\c1cc(Br)c(Sc2ccc(Cl)cc2)o1 | -1.9 | 1 | 3.0 | -0.4 | 88.0*
O=C(CCOc1ccccc1)Nc1nnc(-c2ccc3c(c2)OCCO3)o1 | -124.2 | 1 | -5.9 | -4.6 | 11.7
CCOC(=O)N1CCC(NC(=O)CCc2c(C)nc3c(c(C)nn3C(C)(C)C)c2C)CC1 | -7.6 | 1 | 1.7 | -0.6 | -6.8
Cc1cc(C)cc(NC(=S)N(Cc2ccc(Br)cc2)Cc2ccc(C(=O)O)cc2)c1 | -2.2 | 1 | -16.3 | -4.2 | 79.2*
CCNC(=S)N/N=C(\C)c1ccc2ccccc2c1OC(F)F | -25.8 | 1 | -1.3 | -3.6 | 72.9*
